ChEMBL document CHEMBL3259573, “Optimization of 2-(3-(arylalkyl amino carbonyl) phenyl)-3-(2-methoxyphenyl)-4-thiazolidinone derivatives as potent antitumor growth and metastasis agents” (Eur J Med Chem, 2014)
The source made the active and inactive calls. The rule behind the calls is not given here.

Assays:
[1] = test system: A549; assay: Antiproliferative activity against human A549 cells after 48 hrs by sulforhodamine B assay; format: functional, cell-based; settings: A549, 48 h
Method in brief: (§1)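 Cells kept in RPMI 1640 at 37 °C, 5% CO₂, and seeded 24 h before treatment, with DMSO as control. After 48 h, fixed with cold 50% TCA 1 h at 4 °C and stained with 0.4% SRB in 1% acetic acid for 10 min. Washed five times with 1% acetic acid, dye solubilized in 10 mM Tris base, OD read at 515 nm.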

[2] = test system: MDA-MB-231; assay: Antiproliferative activity against human MDA-MB-231 cells after 48 hrs by sulforhodamine B assay; format: functional, cell-based; settings: MDA-MB-231, 48 h; method in brief: as §1
[3] = test system: MDA-MB-231; assay: Antimetastatic activity against human MDA-MB-231 cells assessed as inhibition of cell migration after 24 hrs by wound healing assay; format: functional, cell-based; settings: for IC50: MDA-MB-231, 24 h
Method in brief: (§2)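 Cells grown at 37 °C in complete RPMI 1640 to 80–90% confluence, then serum-starved 12 h. Monolayer scraped with pipette tip, washed twice with PBS, refed complete RPMI 1640 with compound (0.5 or 0.05 uM per legend). Incubated 24 h at 37 °C, then fixed and photographed. Migrated cells counted manually, inhibition expressed relative to untreated (100%). Three independent experiments, 95% CI.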

[4] = test system: MDA-MB-231; assay: Antimetastatic activity against luciferase-labeled human MDA-MB-231 cells xenografted in ip dosed nude mouse assessed as reduction in development of lung metastasis administered 1 week prior to tumor implantation measured after 21 days by bioluminescence assay; format: functional, organism-based
Method in brief: (§3)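 Nude mice randomized into 3 groups (n = 6) and given DMSO or compound at 1.0 or 5.0 mg/kg/day by intraperitoneal injection. Dosing started one week before tail-vein injection of 1 × 10⁶ firefly luciferase-expressing MDA-MB-231 cells in PBS and continued 21 days. Lung metastasis read by bioluminescence photon flux; survival by Kaplan–Meier analysis.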

[5] = test system: MDA-MB-231; assay: Cell cycle arrest in human MDA-MB-231 cells assessed as accumulation at G2/M phase at 1 uM by propidium iodide staining-based FACS analysis relative to control; format: functional
[6] = test system: Mus musculus; assay: Toxicity in nude mouse xenografted with luciferase-labeled human MDA-MB-231 cells assessed as change in body weight at 1 to 5 mg/kg/day, ip administered 1 week prior to tumor implantation measured after 21 days; format: organism-based; design: route intraperitoneal; settings: in vivo, 504 h
[7] = test system: MDA-MB-231; assay: Antimetastatic activity against human MDA-MB-231 cells assessed as inhibition of cell migration after 10 to 12 hrs by transwell assay; format: functional, cell-based
Method in brief: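 MDA-MB-231 cells (5 × 10⁴) in serum-free medium placed in upper chamber, 10% FBS medium below; compound at fixed concentrations in both chambers. Migration approximately 10 h (legend says 12 h). Non-migrated cells swabbed off, migrated cells fixed in paraformaldehyde 1 h, stained 0.1% crystal violet, counted in 7–8 random fields. Three independent experiments, means with 95% confidence intervals.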

[8] = test system: A549; assay: Antitumor activity against human A549 cells xenografted in nude mouse assessed as reduction in tumor weight at 5 to 10 mg/kg/day, ip for 28 days; format: functional, organism-based
[9] = test system: MDA-MB-231; assay: Antimetastatic activity against luciferase-labeled human MDA-MB-231 cells xenografted in nude mouse assessed as reduction in development of lung metastasis at 1 to 5 mg/kg/day, ip administered 1 week prior to tumor implantation measured after 21 days by bioluminescence assay; format: functional, organism-based; settings: TDE = time-dependent effect; method in brief: as §3
[10] = test system: A549; assay: Antitumor activity against human A549 cells xenografted in nude mouse assessed as reduction in tumor volume at 5 to 10 mg/kg/day, ip for 28 days; format: functional, organism-based
[11] = test system: MDA-MB-231; assay: Antimetastatic activity against luciferase-labeled human MDA-MB-231 cells xenografted in nude mouse assessed as reduction in photon flux in lungs at 5 mg/kg/day, ip administered 1 week prior to tumor implantation measured after 21 days by bioluminescence assay relative to control; format: functional; design: scale not given: the % may be the effect or the level left; settings: route intraperitoneal; method in brief: as §3
[12] = test system: MDA-MB-231; assay: Antimetastatic activity against luciferase-labeled human MDA-MB-231 cells xenografted in nude mouse assessed as increase in mouse survival at 1 to 5 mg/kg/day, ip administered 1 week prior to tumor implantation measured after 21 days; format: functional, organism-based; method in brief: as §3
[13] = test system: Mus musculus; assay: Toxicity in nude mouse xenografted with human A549 cells assessed as change in body weight at 5 to 10 mg/kg/day, ip for 28 days; format: organism-based; design: route intraperitoneal; settings: in vivo, 672 h
[14] = test system: MDA-MB-231; assay: Induction of apoptosis in human MDA-MB-231 cells at 0.1 to 1 uM after 48 hrs by annexin V-FITC and propidium iodide staining-based flow cytometric analysis; format: functional, cell-based
Method in brief: (§4)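 Treatment 48 h. Cells washed with cold PBS, resuspended in binding buffer, stained with Annexin V-FITC/PI 15 min. 10,000 stained cells per sample analyzed by flow cytometry.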

[15] = test system: A549; assay: Cell cycle arrest in human A549 cells assessed as accumulation at G2/M phase at 1 uM by propidium iodide staining-based FACS analysis relative to control; format: functional
[16] = test system: A549; assay: Induction of apoptosis in human A549 cells at 0.1 to 1 uM after 48 hrs by annexin V-FITC and propidium iodide staining-based flow cytometric analysis; format: functional, cell-based; method in brief: as §4
[17] = test system: MDA-MB-231; assay: Antimetastatic activity against human MDA-MB-231 cells assessed as inhibition of cell migration at 0.5 uM after 24 hrs by wound healing assay; format: functional, cell-based; method in brief: as §2

IC50 [1] [µM]	IC50 [2] [µM]	SMILES	other results
0.47	1.36	COc1ccccc1N1C(=O)CSC1c1cccc(C(=O)NCCc2ccc(F)cc2)c1 (stereo not drawn)	
> 50	> 50	O=C1CSC(c2cccc(Br)c2)N1c1ccc(O)cc1 (stereo not drawn)	
14.4	> 50	COc1ccccc1N1C(=O)CSC1c1cccc(CBr)c1 (stereo not drawn)	
31.6	12.3	COc1ccccc1N1C(=O)CSC1c1cccc(C(=O)NCCCc2ccccc2)c1 (stereo not drawn)	
22.6	> 50	CNc1ccccc1N1C(=O)CSC1c1cccc(Br)c1 (stereo not drawn)	
> 50	> 50	O=C1CSC(c2cccc(Br)c2)N1c1ccccc1 (stereo not drawn)	
0.96	> 25	COc1ccccc1N1C(=O)CSC1c1cccc(C(=O)NCCc2ccccc2)c1 (stereo not drawn)	inhibition [3]: Active
> 50	> 50	CCN(CC)C(=O)c1cccc(C2SCC(=O)N2c2ccccc2OC)c1 (stereo not drawn)	
0.21	0.23	COc1ccccc1N1C(=O)CSC1c1cccc(C(=O)NCCc2ccc(Br)cc2)c1 (stereo not drawn)	Activity [4]: Dose-dependent effect; Activity [5]: 48.34%; Activity [6]: Toxic; IC50 [7]: 0.01 µM; inhibition [7]: Dose-dependent effect; Activity [8]: Active; Activity [9]: tde; Activity [10]: Active; Activity [11]: 96.5%; Activity [12]: Active; Activity [13]: Non-toxic; Activity [14]: inactive; Activity [15]: 42.4%; IC50 [3]: < 0.05 µM; Activity [16]: inactive
37.6	> 50	CN(C)c1ccccc1N1C(=O)CSC1c1cccc(Br)c1 (stereo not drawn)	
> 50	> 50	O=C1CSC(c2cccc(Br)c2)N1c1nccs1 (stereo not drawn)	
> 50	> 50	COc1ccccc1N1C(=O)CSC1Cc1ccccc1 (stereo not drawn)	
37.1	17.7	O=C1CSC(c2cccc(Br)c2)N1c1cccc(O)c1 (stereo not drawn)	
> 50	> 50	COc1ccccc1N1C(=O)CSC1c1cccc(F)c1 (stereo not drawn)	
> 50	> 50	COc1ccccc1N1C(=O)CSC1c1cccs1 (stereo not drawn)	
0.72	1.77	COc1ccccc1N1C(=O)CSC1c1cccc(C(=O)NCCc2ccc(O)cc2)c1 (stereo not drawn)	inhibition [3]: Active
8.52	13.9	COc1ccccc1N1C(=O)CSC1c1cccc(C(=O)NCCc2ccccc2Br)c1 (stereo not drawn)	
> 50	> 50	C=CCN(CC=C)C(=O)c1cccc(C2SCC(=O)N2c2ccccc2OC)c1 (stereo not drawn)	
> 25	> 25	COc1ccccc1N1C(=O)CSC1c1cccc(C(=O)Nc2ccccc2)c1 (stereo not drawn)	
43.7	> 50	O=C1CSC(c2cccc(Br)c2)N1c1cccc([N+](=O)[O-])c1 (stereo not drawn)	
> 50	47.5	COc1cccc(N2C(=O)CSC2c2cccc(Br)c2)c1 (stereo not drawn)	
31.5	> 50	COc1ccccc1N1C(=O)CSC1c1ccccc1Br (stereo not drawn)	

IC50 [1] [µM]	IC50 [2] [µM]	SMILES	other results
> 50	> 50	COc1ccccc1N1C(=O)CSC1c1cccc(C(=O)O)c1 (stereo not drawn)	
8.98	18	CCOc1ccc(N2C(=O)CSC2c2cccc(Br)c2)cc1 (stereo not drawn)	
1.87	4.52	COc1ccccc1N1C(=O)CSC1c1cccc(Br)c1 (stereo not drawn)	
5.06	> 25	COc1ccccc1N1C(=O)CSC1c1cccc(C(=O)NCc2ccccc2)c1 (stereo not drawn)	
0.13	0.05	COc1ccc(CCNC(=O)c2cccc(C3SCC(=O)N3c3ccccc3OC)c2)cc1 (stereo not drawn)	inhibition [3]: Active
0.16	0.18	COc1ccccc1N1C(=O)CSC1c1cccc(C(=O)NCCc2ccc(Cl)cc2)c1 (stereo not drawn)	IC50 [7]: 0.01 µM; inhibition [7]: Dose-dependent effect; IC50 [3]: < 0.05 µM
13.7	32.6	O=C1CSC(c2cccc(Br)c2)N1c1ccccc1O (stereo not drawn)	
9.95	27	O=C1CSC(c2cccc(Br)c2)N1c1cc(Cl)ccc1O (stereo not drawn)	inhibition [17]: inactive
14.8	17.1	COc1ccc(N2C(=O)CSC2c2cccc(Br)c2)c(OC)c1 (stereo not drawn)	
> 50	> 50	COc1ccccc1N1C(=O)CSC1c1cccc(C(=O)N2CCCCC2)c1 (stereo not drawn)	
20.7	> 50	O=C1CSC(c2cccc(Br)c2)N1CCc1ccccc1 (stereo not drawn)	
> 50	> 50	COc1ccccc1N1C(=O)CSC1c1ccc2ccccc2n1 (stereo not drawn)	
11.3	43	COc1ccccc1N1C(=O)CSC1c1cccc([N+](=O)[O-])c1 (stereo not drawn)	
8.18	13.9	COc1ccccc1N1C(=O)CSC1c1cccc(Cl)c1 (stereo not drawn)	
> 50	> 50	O=C1CSC(c2cccc(Br)c2)N1c1ncccn1 (stereo not drawn)	
> 50	> 50	COc1ccccc1N1C(=O)CSC1c1cccc(O)c1 (stereo not drawn)	
48.5	> 50	COc1ccccc1N1C(=O)CSC1c1ccc(Br)cc1 (stereo not drawn)	
> 50	> 50	COc1cccc(C2SCC(=O)N2c2ccccc2OC)c1 (stereo not drawn)	
0.29	23.1	COC(=O)c1cccc(C2SCC(=O)N2c2ccccc2OC)c1 (stereo not drawn)	
> 50	> 50	COc1ccccc1N1C(=O)CSC1c1ccncc1 (stereo not drawn)	
> 50	> 50	COc1ccccc1N1C(=O)CSC1c1ccccc1 (stereo not drawn)	
